Experimental data pooled from the literature.
Compare with care: the assays were run in different laboratories.
MET Y1235D: Hepatocyte growth factor receptor (MET, Homo sapiens, UniProt P08581, Y1235D)
MET: Hepatocyte growth factor receptor (MET, Homo sapiens, UniProt P08581)
MET M1250T: Hepatocyte growth factor receptor (MET, Homo sapiens, UniProt P08581, M1250T)

| SMILES | target | read-out | mode | technique | tested at | quantity | value |
| --- | --- | --- | --- | --- | --- | --- | --- |
| C#Cc1n[nH]c2c(-c3cn(C(C)c4ccccn4)c(=O)[nH]c3=O)cc(F)cc12 (stereo not shown) | Hepatocyte growth factor receptor (MET, Homo sapiens, UniProt P08581, D1228H) | enzyme activity | inhibitor |  | 1 µM | inhibition | 100% |
| N#CC1(c2ccccn2)CCN(Cc2cc(C(=O)O)c(=O)n3ccccc23)CC1 | MET Y1235D | cell-free assay |  | competition with immobilised ligand | 1 µM | remaining binding | 99% |
| O=c1[nH]c2ccccc2n1C1CCN(Cc2ccc(-c3[nH]c4cc5ncnc5cc4nc3-c3ccccc3)cc2)CC1 | MET | cell-free assay |  |  | 0.5 µM | remaining signal | 102% |
| Cn1cncc1[C@](O)(COc1ccc(C#N)cc1-c1ccc(OC(F)(F)F)cc1)c1ccc(C#N)cc1 | MET M1250T | cell-free assay |  | competition with immobilised ligand | 1 µM | remaining binding | 100% |
| CC(C)(C)c1cc(C=C(C#N)C#N)cc(Br)c1O | MET | enzyme activity | inhibitor |  | 0.5 µM | remaining activity | 111% |
| Cn1cc(-c2cc(F)cc(N3CCn4c(cc5c4CCCC5)C3=O)c2CO)cc(Nc2ccc(N3CCN(C4COC4)CC3)cn2)c1=O | MET | enzyme activity | inhibitor |  | 0.1 µM | inhibition | 15% |
| Nc1ncc(-c2nc(N3CCOCC3)nc(N3CCOCC3)n2)c(C(F)F)n1 | MET Y1235D | cell-free assay |  | competition with immobilised ligand | 10 µM | remaining binding | 92% |
| Cn1cc(-c2cccc(N3CCc4c(sc5c4CC(C)(C)C5)C3=O)c2CO)cc(Nc2ccncn2)c1=O | MET M1250T | enzyme activity | inhibitor |  | 1 µM | inhibition | 5% |
| COc1ncccc1-c1cnn2ccc(N3CCN(C(=O)OC(C)C)CC3)nc12 | MET | binding |  | competition with immobilised ligand | 1 µM | remaining binding | 88% |
| Cc1nn(C)cc1-c1nc2c(N3CCN(Cc4ccc(Cl)cc4)CC3)c(Cl)cnc2[nH]1 | MET | binding |  | competition with immobilised ligand | 1 µM | remaining binding | 83% |
